Calls of active or inactive are those of the source. The calls are words filed in the database; no cut-off is given here.
Tests used:
[1] = target: 5-hydroxytryptamine receptor 6 (Homo sapiens, UniProt P50406); test: Displacement of [3H]-LSD from human 5-HT6 receptor incubated for 1 hr by microbeta counting method
In short: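 Human receptor membranes from homogenized cell pellets, centrifuged twice at 35 000 g with a 15 min 37°C incubation between spins. Buffer 50 mM Tris–HCl, 0.5 mM EDTA, 4 mM MgCl2. Radioligand 2 nM [3H]-LSD. Nonspecific binding defined with 10 μM methiothepine. Incubated 1 h at 37°C, ended by filtration. Triplicates at 7–8 concentrations (10⁻¹¹–10⁻⁴ M). Ki by Cheng-Prusoff, means of ≥2 experiments.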

[2] = Dissociation constant, pKa of the compound; assay type: physicochemical
[3] = target: D(2) dopamine receptor (Homo sapiens, UniProt P14416); test: Displacement of [3H]-Raclopride from dopamine D2 receptor (unknown origin) incubated for 1 hr by microbeta counting method
Sequence of D(2) dopamine receptor (P14416 whole entry): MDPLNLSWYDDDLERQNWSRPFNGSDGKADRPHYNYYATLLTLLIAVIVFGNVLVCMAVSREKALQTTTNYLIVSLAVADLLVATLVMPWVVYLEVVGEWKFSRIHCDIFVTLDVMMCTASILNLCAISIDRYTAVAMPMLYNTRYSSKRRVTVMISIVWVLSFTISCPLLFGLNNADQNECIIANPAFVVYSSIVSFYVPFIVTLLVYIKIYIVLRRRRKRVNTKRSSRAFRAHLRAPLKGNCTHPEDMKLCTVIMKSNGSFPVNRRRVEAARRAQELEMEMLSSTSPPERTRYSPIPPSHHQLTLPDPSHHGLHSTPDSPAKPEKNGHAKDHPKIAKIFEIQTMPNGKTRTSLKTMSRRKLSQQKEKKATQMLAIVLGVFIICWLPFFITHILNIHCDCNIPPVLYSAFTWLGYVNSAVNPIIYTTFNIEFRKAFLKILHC
In short: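 D2L receptor membranes from cell pellets, homogenized and spun twice at 35 000 g with a 15 min 37°C step between spins. Buffer 50 mM Tris–HCl, 1 mM EDTA, 4 mM MgCl2, 120 mM NaCl, 5 mM KCl, 1.5 mM CaCl2, 0.1% ascorbate. Radioligand [3H]-raclopride. Nonspecific binding defined with 1 μM (+)butaclamol. Incubated 1 h at 37°C, then filtered. Triplicates at 7–8 concentrations (10⁻¹¹–10⁻⁴ M). Ki by Cheng-Prusoff, means of ≥2 experiments.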

[4] = target: T1, 5-hydroxytryptamine receptor 1A (Homo sapiens, UniProt P08908); test: (§1) Displacement of [3H]-8-OH-DPAT from 5-HT1A receptor (unknown origin) incubated for 1 hr by microbeta counting method
T1 sequence (P08908 whole entry): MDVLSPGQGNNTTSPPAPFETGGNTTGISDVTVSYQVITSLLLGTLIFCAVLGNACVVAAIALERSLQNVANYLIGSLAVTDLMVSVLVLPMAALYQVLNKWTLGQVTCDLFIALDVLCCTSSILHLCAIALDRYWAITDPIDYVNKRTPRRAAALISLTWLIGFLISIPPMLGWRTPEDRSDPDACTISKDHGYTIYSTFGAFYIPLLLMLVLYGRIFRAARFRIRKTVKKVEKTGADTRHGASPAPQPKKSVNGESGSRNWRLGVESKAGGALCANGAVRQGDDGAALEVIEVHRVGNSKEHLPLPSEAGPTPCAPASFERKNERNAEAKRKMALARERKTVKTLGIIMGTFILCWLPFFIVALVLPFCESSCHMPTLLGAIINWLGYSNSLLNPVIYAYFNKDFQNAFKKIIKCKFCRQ
In short: (§2)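 Membranes prepared from cell pellets by homogenization and two 35 000 g spins with a 15 min 37°C step between them. Buffer 50 mM Tris–HCl, 0.1 mM EDTA, 4 mM MgCl2, 10 μM pargyline, 0.1% ascorbate. Radioligand 1.5 nM [3H]-8-OH-DPAT. Nonspecific binding defined with 10 μM 5-HT. Incubated 1 h at room temperature, then filtered. Triplicates at 7–8 concentrations (10⁻¹¹–10⁻⁴ M). Ki by Cheng-Prusoff, means of ≥2 experiments.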

[5] = target: T2, 5-hydroxytryptamine receptor 1A (Homo sapiens) (UniProt P08908); test: as §1; in short: as §2
T2 sequence (whole entry): T1 sequence (P08908 whole entry)

[6] = target: 5-hydroxytryptamine receptor 7 (Homo sapiens) (UniProt P34969); test: Displacement of [3H]-5-CT from 5-HT7b receptor (unknown origin) incubated for 1 hr by microbeta counting method
Sequence of 5-hydroxytryptamine receptor 7 (Homo sapiens) (P34969 whole entry): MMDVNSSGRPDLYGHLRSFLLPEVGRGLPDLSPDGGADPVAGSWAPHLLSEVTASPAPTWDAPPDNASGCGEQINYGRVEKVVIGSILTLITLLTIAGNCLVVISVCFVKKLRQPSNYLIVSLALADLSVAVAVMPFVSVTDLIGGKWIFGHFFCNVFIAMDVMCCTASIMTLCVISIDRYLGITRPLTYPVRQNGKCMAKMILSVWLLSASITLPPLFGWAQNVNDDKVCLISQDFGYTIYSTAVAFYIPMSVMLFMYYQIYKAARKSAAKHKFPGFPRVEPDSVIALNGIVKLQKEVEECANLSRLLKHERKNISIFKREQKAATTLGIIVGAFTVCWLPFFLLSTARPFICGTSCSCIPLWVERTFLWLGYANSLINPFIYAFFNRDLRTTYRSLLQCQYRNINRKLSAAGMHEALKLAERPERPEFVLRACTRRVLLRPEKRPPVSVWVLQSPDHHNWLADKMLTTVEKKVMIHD
In short: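 Membranes from thawed cell pellets, homogenized and centrifuged twice at 35 000 g (20 min, 4°C) with a 15 min 37°C incubation between spins. Buffer 50 mM Tris–HCl, 4 mM MgCl2, 10 μM pargyline, 0.1% ascorbate. Radioligand 0.6 nM [3H]-5-CT. Nonspecific binding defined with 10 μM 5-HT. Incubated 1 h at 37°C, ended by rapid filtration. Triplicates at 7–8 concentrations (10⁻¹¹–10⁻⁴ M). Ki by Cheng-Prusoff, means of ≥2 experiments.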

[7] = target: 5-hydroxytryptamine receptor 2A (Homo sapiens, UniProt P28223); test: Binding affinity to 5-HT2A receptor (unknown origin) incubated for 1 hr by microbeta counting based displacement assay
Sequence of 5-hydroxytryptamine receptor 2A (P28223 whole entry): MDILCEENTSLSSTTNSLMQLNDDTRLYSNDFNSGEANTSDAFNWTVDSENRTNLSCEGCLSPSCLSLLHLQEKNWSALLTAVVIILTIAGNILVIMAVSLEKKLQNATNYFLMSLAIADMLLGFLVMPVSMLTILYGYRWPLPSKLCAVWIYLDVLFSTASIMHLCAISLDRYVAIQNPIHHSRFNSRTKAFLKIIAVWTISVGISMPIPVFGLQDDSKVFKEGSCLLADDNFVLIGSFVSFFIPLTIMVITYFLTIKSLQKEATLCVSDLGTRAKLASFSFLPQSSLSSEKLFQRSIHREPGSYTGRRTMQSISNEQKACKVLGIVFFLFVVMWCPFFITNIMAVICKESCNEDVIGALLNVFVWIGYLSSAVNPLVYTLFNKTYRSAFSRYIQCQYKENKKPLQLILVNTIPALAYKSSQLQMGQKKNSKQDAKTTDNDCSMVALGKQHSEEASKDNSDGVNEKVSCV

Sequence of 5-hydroxytryptamine receptor 6 (P50406 whole entry): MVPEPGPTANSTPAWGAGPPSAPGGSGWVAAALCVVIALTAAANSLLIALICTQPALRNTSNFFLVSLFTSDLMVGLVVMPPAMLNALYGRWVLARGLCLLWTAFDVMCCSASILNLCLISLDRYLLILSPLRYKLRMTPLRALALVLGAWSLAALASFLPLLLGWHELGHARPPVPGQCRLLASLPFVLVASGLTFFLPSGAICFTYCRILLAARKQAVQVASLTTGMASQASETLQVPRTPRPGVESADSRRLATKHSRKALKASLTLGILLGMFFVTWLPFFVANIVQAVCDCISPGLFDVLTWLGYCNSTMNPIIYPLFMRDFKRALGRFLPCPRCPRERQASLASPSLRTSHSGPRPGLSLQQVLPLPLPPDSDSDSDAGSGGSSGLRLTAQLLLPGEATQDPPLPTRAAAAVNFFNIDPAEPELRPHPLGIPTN

Compound `CN(C)c1ccc2c(ccn2S(=O)(=O)c2ccccc2)c1` has a Ki [1] of 82 nM and a pKa [2] of 3.3.

For `O=S(=O)(c1ccccc1)n1cc(N2CCCCC2)c2ccccc21`, the Ki [1] was 219 nM and the pKa [2] was 4.5.

Compound `CN1CCN(c2ccc3c(ccn3S(=O)(=O)c3ccccc3)c2)CC1` has a Ki [1] of 27 nM and a pKa [2] of 7.4.

`O=S(=O)(c1ccccc1)n1ccc2ccc(N3CCN(CC(F)(F)F)CC3)cc21` gave a Ki [1] of 1200 nM and a pKa [2] of 3.6.

In the case of `O=S(=O)(c1ccccc1)n1cc(-c2ccccc2)c2ccccc21`, the Ki [1] is reported as 146 nM.

In the case of `O=S(=O)(c1ccccc1)n1ccc2cc(-c3ccncc3)ccc21`, the Ki [1] is reported as 409 nM and the pKa [2] is reported as 4.5.

Work on `CN(C)c1cccc2c1ccn2S(=O)(=O)N1CCCCC1` yielded a Ki [1] of 39100 nM.

Work on `O=S(=O)(c1ccccc1)n1ccc2c(-c3ccncc3)cccc21` yielded a Ki [1] of 1510 nM and a pKa [2] of 4.9.

With `CCCCS(=O)(=O)n1ccc2c(N(C)C)cccc21` the Ki [1] was 49900 nM.

`CN1CCN(c2ccc3ccn(S(=O)(=O)c4ccccc4)c3c2)CC1` showed a Ki [1] of 9 nM, a Ki [3] of 241 nM and a Ki [4] of 247 nM. For the same compound, the pKa [2] was 8.2.

`O=S(=O)(c1ccccc1)n1ccc2c(-c3ccccc3)cccc21` gave a Ki [1] of 162 nM.

Compound `O=S(=O)(C1CCCCC1)n1ccc2ccc(-c3ccncc3)cc21` has a Ki [1] of 2180 nM.

Work on `O=S(=O)(c1ccccc1)n1ccc2ccc(N3CCCCC3)cc21` yielded a Ki [1] of 403 nM and a pKa [2] of -0.4.

`O=S(=O)(c1ccccc1)n1ccc2ccccc21` gave a Ki [1] of 159 nM.

For `O=S(=O)(c1ccccc1)n1ccc2ccc(-c3ccncc3)cc21`, the Ki [1] was 38 nM, the Activity [3] was “inactive” and the Activity [5] was “inactive”. The Activity [6] was “inactive”, the pKa [2] was 4.9 and the Activity [7] was “inactive”.

Work on `CC(=O)N1CCN(c2ccc3c(ccn3S(=O)(=O)c3ccccc3)c2)CC1` yielded a Ki [1] of 4850 nM and a pKa [2] of 0.9.

`CC(=O)N1CCN(c2ccc3ccn(S(=O)(=O)c4ccccc4)c3c2)CC1` showed a Ki [1] of 97 nM and a pKa [2] of -0.4.

Compound `CN1CCN(c2cn(S(=O)(=O)c3ccccc3)c3ccccc23)CC1` has a pKa [2] of 7.4.

In the case of `COc1ccc2c(ccn2S(=O)(=O)c2ccccc2)c1`, the Ki [1] is reported as 127 nM.

`CS(=O)(=O)n1ccc2ccc(-c3ccncc3)cc21` gave a Ki [1] of 4050 nM.

`CN(C)c1cn(S(=O)(=O)c2ccccc2)c2ccccc12` gave a Ki [1] of 474 nM and a pKa [2] of 4.2.

Compound `COc1cccc2c1ccn2S(=O)(=O)c1ccccc1` has a Ki [1] of 262 nM.

For `CN1CCN(c2cccc3c2ccn3S(=O)(=O)c2ccccc2)CC1`, the Ki [4] was 164 nM, the pKa [2] was 7.3 and the Ki [7] was 41 nM.

Work on `O=S(=O)(c1ccccc1)n1ccc2cc(N3CCCCC3)ccc21` yielded a Ki [1] of 360 nM and a pKa [2] of 1.9.

Compound `O=S(=O)(c1ccccc1)n1ccc2c(N3CCN(CC(F)(F)F)CC3)cccc21` has a Ki [1] of 1740 nM and a pKa [2] of 3.9.

Work on `O=S(=O)(N1CCCCC1)n1ccc2ccc(-c3ccncc3)cc21` yielded a Ki [1] of 1660 nM.

For `O=S(=O)(c1ccccc1)n1ccc2c(O)cccc21`, the Ki [1] was 108 nM.

Work on `O=S(=O)(c1ccccc1)n1ccc2cc(N3CCN(CC(F)(F)F)CC3)ccc21` yielded a Ki [1] of 5250 nM and a pKa [2] of 3.4.

`CCCCS(=O)(=O)n1ccc2ccc(-c3ccncc3)cc21` gave a Ki [1] of 1150 nM.

In the case of `CN(C)c1cccc2c1ccn2S(=O)(=O)c1ccccc1`, the Ki [1] is reported as 65 nM, the Activity [3] is reported as “inactive” and the Activity [5] is reported as “inactive”. The Activity [6] was “inactive”, the pKa [2] was 5 and the Activity [7] was “inactive”.

Work on `O=S(=O)(c1ccccc1)n1cc(N2CCN(CC(F)(F)F)CC2)c2ccccc21` yielded a Ki [1] of 2030 nM and a pKa [2] of 3.6.

`c1ccc(Cn2ccc3ccc(-c4ccncc4)cc32)cc1` gave a Ki [1] of 3260 nM.

Compound `CC(=O)N1CCN(c2cn(S(=O)(=O)c3ccccc3)c3ccccc23)CC1` has a Ki [1] of 97 nM and a pKa [2] of 0.6.

Compound `CN(C)c1cccc2c1ccn2S(=O)(=O)C1CCCCC1` has a Ki [1] of 4890 nM.

`O=S(=O)(c1ccccc1)n1ccc2c(N3CCCCC3)cccc21` showed a Ki [1] of 128 nM and a pKa [2] of 5.4.

Compound `O=S(=O)(c1ccccc1)n1ccc2ccc(-c3ccccc3)cc21` has a Ki [1] of 178 nM.

In the case of `CC(=O)N1CCN(c2cccc3c2ccn3S(=O)(=O)c2ccccc2)CC1`, the Ki [1] is reported as 714 nM and the pKa [2] is reported as 0.8.

With `O=S(=O)(c1ccccc1)n1ccc2cc(-c3ccccc3)ccc21` the Ki [1] was 558 nM.

With `CN(C)c1cccc2c1ccn2Cc1ccccc1` the Ki [1] was 2560 nM.

`CN(C)c1cccc2c1ccn2S(C)(=O)=O` gave a Ki [1] of 4720 nM.

Work on `CN(C)c1ccc2ccn(S(=O)(=O)c3ccccc3)c2c1` yielded a Ki [1] of 211 nM and a pKa [2] of -0.3.

For `O=S(=O)(c1ccccc1)n1cc(-c2ccncc2)c2ccccc21`, the Ki [1] was 124 nM and the pKa [2] was 5.

— ChEMBL document CHEMBL4732129, “Rationally designed N-phenylsulfonylindoles as a tool for the analysis of the non-basic 5-HTR ligands binding mode” (Eur J Med Chem, 2021)
